Columns and labels:
[1] = system: B16-F10; test: Potentiation of temozolomide-induced cytotoxicity against mouse B16F10 cells xenografted in C57BL/6 mouse assessed as growth inhibition at 12.5 mg/kg/day, po after 17 days relative to temozolomide monotherapy; format: functional
Method in brief: (§1)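 B16F10 syngeneic model: 6×10^4 cells in 50% matrigel injected sc into the flank of 6–8 week old female C57BL/6 mice (20 g), allocated to groups by injection order. Inhibitor given po bid days 6–11 at 1, 5 or 12.5 mg/kg/day; temozolomide 50 mg/kg/day po qd days 6–11. Tumor volume by caliper as L×W²/2; TGI versus temozolomide alone.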

[2] = Half life in Beagle dog at 2.5 mg/kg, iv; format: ADME, organism-based, Canis lupus familiaris; parameters: dose 2.5 mg/kg, route intravenous; conditions: in vivo
[3] = Water solubility of compound at physiological pH; format: physicochemical
[4] = system: B16-F10; test: Antitumor activity against mouse B16F10 cells xenografted in C57BL/6 mouse assessed as tumor volume at 12.5 mg/kg/day, po after 14 days; format: functional
[5] = AUC in cynomolgus monkey at 2.5 mg/kg, po; format: ADME, organism-based, Macaca fascicularis; parameters: dose 2.5 mg/kg, route oral; conditions: plasma
[6] = Volume of distribution at steady state in Beagle dog at 2.5 mg/kg; format: ADME, organism-based, Canis lupus familiaris; parameters: dose 2.5 mg/kg; conditions: in vivo, read-out: Vdss
[7] = Half life in Sprague-Dawley rat at 5 mg/kg, iv; format: ADME, organism-based; parameters: dose 5 mg/kg, route intravenous; conditions: in vivo
[8] = Oral bioavailability in cynomolgus monkey at 2.5 mg/kg; format: ADME, organism-based, Macaca fascicularis; conditions: in vivo
[9] = molecular target: Cytochrome P450 2D6 (Homo sapiens, UniProt P10635); test: Inhibition of CYP2D6 in human liver microsomes; format: ADME, Microsome
[10] = system: MX1; test: Potentiation of carboplatin-induced cytotoxicity against human MX1 cells xenografted in SCID mouse assessed as growth inhibition at 12.5 mg/kg/day, sc osmotic minipump after 42 days relative to carboplatin monotherapy; format: functional; conditions: route subcutaneous
Method in brief: (§2)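 MX-1 xenograft: 0.2 cc of 1:10 tumor brei injected sc into the flank of female SCID mice on day 0; size-matched on day 15, 10 mice/group. Inhibitor 1–50 mg/kg/day by sc osmotic minipump for 14 days from day 18; carboplatin 10 mg/kg ip on days 20, 24 and 28. Caliper volumes as L×W²/2; TGI relative to carboplatin alone.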

[11] = molecular target: Cytochrome P450 2C9 (Homo sapiens, UniProt P11712); test: Inhibition of CYP2C9 in human liver microsomes; format: ADME, Microsome
[12] = Half life in CD1 mouse at 3 mg/kg, iv; format: ADME, organism-based; parameters: dose 3 mg/kg, route intravenous; conditions: in vivo
Method in brief: (§3)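 Mouse PK: oral dose 10 mg/kg in 2.5% EtOH, 1 drop Tween-80, 25% PEG400 in PBS; iv dose 3 mg/kg in 2.5% EtOH, 5% DMSO, 1 drop Tween-80, 25% PEG400 in PBS. Oral bioavailability, iv half-life, oral AUC and Cmax derived from plasma profiles.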

[13] = Cmax in CD1 mouse at 10 mg/kg, po; format: ADME, organism-based; parameters: dose 10 mg/kg, route oral; conditions: in vivo; method in brief: as §3
[14] = Clearance in Sprague-Dawley rat at 5 mg/kg; format: ADME, organism-based; parameters: dose 5 mg/kg; conditions: in vivo
[15] = Protein binding in human plasma at 5 uM; format: ADME, cell-free; conditions: read-out: PPB (converted)
[16] = system: B16-F10; test: Potentiation of temozolomide-induced cytotoxicity against mouse B16F10 cells xenografted in C57BL/6 mouse assessed as growth inhibition at 1 mg/kg/day, po after 17 days relative to temozolomide monotherapy; format: functional; method in brief: as §1
[17] = system: MX1; test: Potentiation of carboplatin-induced cytotoxicity against human MX1 cells xenografted in SCID mouse assessed as growth inhibition at 50 mg/kg/day, sc osmotic minipump after 42 days relative to carboplatin monotherapy; format: functional; conditions: route subcutaneous; method in brief: as §2
[18] = Protein binding in CD1 mouse plasma at 5 uM; format: ADME, cell-free; conditions: read-out: PPB (converted)
[19] = Half life in cynomolgus monkey at 2.5 mg/kg, iv; format: ADME, organism-based, Macaca fascicularis; parameters: dose 2.5 mg/kg, route intravenous; conditions: in vivo
[20] = molecular target: Cytochrome P450 2C19 (Homo sapiens, UniProt P33261); test: Inhibition of CYP2C19 in human liver microsomes; format: ADME, Microsome
[21] = system: MX1; test: Potentiation of carboplatin-induced cytotoxicity against human MX1 cells xenografted in SCID mouse assessed as growth inhibition at 1 mg/kg/day, sc osmotic minipump after 42 days relative to carboplatin monotherapy; format: functional; conditions: route subcutaneous; method in brief: as §2
[22] = Oral bioavailability in CD1 mouse at 10 mg/kg; format: ADME, organism-based; conditions: in vivo; method in brief: as §3
[23] = AUC in Beagle dog at 2.5 mg/kg, po; format: ADME, organism-based, Canis lupus familiaris; parameters: dose 2.5 mg/kg, route oral; conditions: plasma
[24] = Cmax in Beagle dog at 2.5 mg/kg, po; format: ADME, organism-based, Canis lupus familiaris; parameters: dose 2.5 mg/kg, route oral; conditions: in vivo
[25] = AUC in Sprague-Dawley rat at 5 mg/kg, po; format: ADME, organism-based; parameters: dose 5 mg/kg, route oral; conditions: plasma

Sequence of Cytochrome P450 2D6 (P10635 whole entry): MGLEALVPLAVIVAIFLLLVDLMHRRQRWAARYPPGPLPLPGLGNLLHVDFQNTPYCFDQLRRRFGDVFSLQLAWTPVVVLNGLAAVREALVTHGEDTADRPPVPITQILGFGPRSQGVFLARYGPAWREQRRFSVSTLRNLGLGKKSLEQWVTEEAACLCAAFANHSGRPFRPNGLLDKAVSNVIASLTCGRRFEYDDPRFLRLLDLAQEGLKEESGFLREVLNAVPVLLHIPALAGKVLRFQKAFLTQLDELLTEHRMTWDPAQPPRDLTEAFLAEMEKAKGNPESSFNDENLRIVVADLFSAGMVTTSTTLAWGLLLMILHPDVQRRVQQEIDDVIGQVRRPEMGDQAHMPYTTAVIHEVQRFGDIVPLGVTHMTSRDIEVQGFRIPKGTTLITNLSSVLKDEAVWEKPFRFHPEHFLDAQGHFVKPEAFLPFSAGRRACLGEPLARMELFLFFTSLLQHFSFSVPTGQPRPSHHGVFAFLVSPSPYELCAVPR
Sequence of Cytochrome P450 2C19 (P33261 whole entry): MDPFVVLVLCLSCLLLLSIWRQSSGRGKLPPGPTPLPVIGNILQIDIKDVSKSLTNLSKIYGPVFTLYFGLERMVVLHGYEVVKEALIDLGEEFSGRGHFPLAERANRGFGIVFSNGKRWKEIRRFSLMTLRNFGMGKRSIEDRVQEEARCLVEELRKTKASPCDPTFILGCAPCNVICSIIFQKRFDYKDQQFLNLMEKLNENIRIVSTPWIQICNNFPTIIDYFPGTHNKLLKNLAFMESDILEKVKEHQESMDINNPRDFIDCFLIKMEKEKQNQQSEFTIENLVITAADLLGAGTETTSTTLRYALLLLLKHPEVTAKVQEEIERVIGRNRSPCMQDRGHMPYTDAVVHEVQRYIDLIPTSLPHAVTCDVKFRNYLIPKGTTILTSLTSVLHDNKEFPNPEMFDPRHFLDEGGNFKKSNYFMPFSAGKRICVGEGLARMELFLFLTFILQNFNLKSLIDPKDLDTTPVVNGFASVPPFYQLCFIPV
Sequence of Cytochrome P450 2C9 (P11712 whole entry): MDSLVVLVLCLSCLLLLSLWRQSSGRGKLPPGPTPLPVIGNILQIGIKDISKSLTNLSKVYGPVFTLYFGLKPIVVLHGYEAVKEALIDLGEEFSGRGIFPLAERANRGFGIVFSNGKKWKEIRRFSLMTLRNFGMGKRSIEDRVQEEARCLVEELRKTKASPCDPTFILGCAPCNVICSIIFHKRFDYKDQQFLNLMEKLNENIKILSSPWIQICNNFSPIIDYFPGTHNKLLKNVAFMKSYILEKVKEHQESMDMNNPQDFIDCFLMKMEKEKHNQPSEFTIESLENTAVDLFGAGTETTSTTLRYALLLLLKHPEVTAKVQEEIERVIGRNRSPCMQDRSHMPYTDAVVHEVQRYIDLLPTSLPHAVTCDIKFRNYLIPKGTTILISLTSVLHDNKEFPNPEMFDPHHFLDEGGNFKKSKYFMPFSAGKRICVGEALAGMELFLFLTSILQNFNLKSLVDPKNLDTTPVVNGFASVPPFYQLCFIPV

half-life [2]: 2.7 h
solubility [3]: > 5000 µg/mL
AUC [5]: 1300 ng·h/mL
Vd [6]: 2.2 L/kg
half-life [7]: 1.2 h
bioavailability [8]: 56%
Activity [9]: Not Active
Activity [11]: Not Active
half-life [12]: 1.6 h
Cmax [13]: 1600 ng/mL
clearance [14]: 33.3 mL/min/kg
fraction unbound at 5 µM [15]: 0.59
fraction unbound at 5 µM [18]: 0.59
half-life [19]: 1.9 h
Activity [20]: Not Active
bioavailability [22]: 92%
AUC [23]: 3200 ng·h/mL
Cmax [24]: 800 ng/mL
AUC [25]: 1500 ng·h/mL
SMILES: C[C@]1(c2nc3c(C(N)=O)cccc3[nH]2)CCCN1 [VELIPARIB]
TGI [1]: 64%
Activity [4]: 2452 mm3
TGI [10]: 58%
TGI [16]: 43%
TGI [17]: 91%
TGI [21]: 21%

From ChEMBL document CHEMBL1139389, “Discovery of the Poly(ADP-ribose) polymerase (PARP) inhibitor 2-[(R)-2-methylpyrrolidin-2-yl]-1H-benzimidazole-4-carboxamide (ABT-888) for the treatment of cancer” (J Med Chem, 2009)
